The list is not random: actives were taken first. Their share in the collection is about 4.2%.
TAAR1 antag: human TAAR1 antagonists, primary screen, Fluo-8 calcium fluorescence, CHO RD-HGA16 cells; Trace amine-associated receptor 1 (Homo sapiens), Q96RJ0; antagonist; inhibition, % at 3 µM; actives 1.5% (n = 360,000); AID 624466, 2012;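 active means inhibition above a per-plate cutoff, the mean inhibition of test compounds on that plate plus 3 SD, cut at about 49% in these data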;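 further: 0% = DMSO plus EC80 beta-PEA response and 100% = DMSO alone without agonist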
Target sequence (Q96RJ0 whole entry, looked up): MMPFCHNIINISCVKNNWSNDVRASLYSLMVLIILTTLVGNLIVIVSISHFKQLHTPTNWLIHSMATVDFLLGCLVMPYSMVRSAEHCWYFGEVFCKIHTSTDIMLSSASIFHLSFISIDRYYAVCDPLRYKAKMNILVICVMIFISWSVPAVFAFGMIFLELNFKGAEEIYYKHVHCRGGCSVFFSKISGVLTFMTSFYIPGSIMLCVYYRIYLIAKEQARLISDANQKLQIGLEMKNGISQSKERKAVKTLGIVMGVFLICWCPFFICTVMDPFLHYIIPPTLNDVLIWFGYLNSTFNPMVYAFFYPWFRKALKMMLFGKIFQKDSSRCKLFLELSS
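Assay system: CHO-derived RD-HGA16 cells stably expressing human TAAR1 plus Gα16. Timing: 140 s kinetic read after compound, 140 s after agonist. Technique: kinetic Fluo-8 calcium fluorescence measurement. Measure: % inhibition of agonist calcium response.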
OX1R antag-1: antagonists of human orexin 1 receptor (OX1R); OX1R-expressing cells, FRET antagonist read-out; actives 1.8% (n = 330,000); Orexin/Hypocretin receptor type 1 (Homo sapiens), O43613; inhibition, % at 6.6 µM; in the data active means inhibition mostly above about 38%, no sharp cut-off; inactive means mostly below about 40%;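 further: 0% = agonist challenge alone and 100% = reference antagonist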
OX1R antag-2: OX1R (HCRTR1) antagonists, primary screen, fluorescence, CHO/OX1R cells, Fluo-8 calcium, orexin A; Orexin/Hypocretin receptor type 1 (Homo sapiens), O43613; Fluo-8 calcium fluorescence; inhibition, % at 5 µM; actives 0.43% (n = 330,000); AID 434989, 2010;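 active means inhibition above its plate's threshold, mean inhibition of all tested compounds on the plate plus 3 SD, cut at about 37% in these data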;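 further: 0% = orexin A challenge wells and 100% = SB-334867-A antagonist wells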
TAAR1 agonist: human TAAR1 agonists, primary screen, Fluo-8 calcium fluorescence, CHO RD-HGA16 cells; Trace amine-associated receptor 1 (Homo sapiens), Q96RJ0; vehicle wells 0%, saturating PEA agonist 100%; activation, % at 3 µM; actives 0.99% (n = 360,000); AID 624467, 2012;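 active means activation above the mean activation of all test compounds in the run plus 3 SD, cut at about 38% in these data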
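test system = CHO RD-HGA16 cells carrying human TAAR1 plus Gα16 | schedule = 17-24 h seeding, 75 min 37 °C dye, 30 min RT | compound dosing = 3 µM single concentration | control set = DMSO and PEA EC100 | replicates = n 1 | signal = Fluo-8 fluorescence, 5 s baseline then 140 s kinetic read | measure = percent activation vs PEA EC100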
GalR3 antagonist: GalR3 antagonists in HEK293 cells, primary screen, cell-based, fluorescence readout; actives 0.44% (n = 360,000); AID 651719, 2012; inhibition, % at 3 µM; HEK293 GalR3-CNG cAMP membrane potential fluorescence; galR3 body fused to GalR1 C-terminus;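 active means inhibition above the screen-wide average plus 3 SD, cut at about 13% in these data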;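 further: forskolin and galanin both at EC90 stimulate the cells; cAMP rise reported by CNG channel membrane potential dye signal; 0% = forskolin plus galanin with DMSO and 100% = forskolin alone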
Target sequence (O60755 1-299 limits assumed): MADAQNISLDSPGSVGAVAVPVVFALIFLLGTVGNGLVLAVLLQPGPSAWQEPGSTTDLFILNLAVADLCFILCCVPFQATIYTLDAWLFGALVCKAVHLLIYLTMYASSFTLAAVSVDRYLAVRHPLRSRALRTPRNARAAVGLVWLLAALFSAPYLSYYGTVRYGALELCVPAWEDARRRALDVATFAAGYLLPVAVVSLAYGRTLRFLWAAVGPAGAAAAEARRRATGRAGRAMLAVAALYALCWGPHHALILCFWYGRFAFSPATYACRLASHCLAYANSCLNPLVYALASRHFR
CHO parental Ca: ATP-evoked calcium signal inhibitors, parental CHO, primary screen, counter-screen for OX1R antagonist project, cell-based, fluorescence, Fluo-8 calcium dye; parental CHO-K1, ATP-induced calcium, Fluo-8 fluorescence; inhibition, % at 5.6 µM; actives 0.63% (n = 330,000); AID 463079, 2010;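 active means inhibition above that plate's mean sample inhibition plus 3 SD, cut at about 26% in these data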;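 further: 0% = ATP-challenged DMSO wells and 100% = DMSO wells without ATP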
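Assay system: parental CHO cells; Read-out basis: percent inhibition of ATP-evoked calcium rise, normalized to controls; Benchmarks: ATP and no-ATP DMSO wells; Compound dosing: single nominal dose of 5.6 µM per compound; Signal: Fluo-8 calcium dye fluorescence; Also added: ATP as calcium-mobilizing challenge; Repeats: singlicate.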
Starred values were filed as active, the others as inactive; x = no result shown; + = active, no number.

SMILES	TAAR1 antag	OX1R antag-1	OX1R antag-2	TAAR1 agonist	GalR3 antagonist	CHO parental Ca
COC(=O)C1=C(C)N(Cc2cccc(C(F)(F)F)c2)C(=NCc2ccccc2C(F)(F)F)NC1c1ccc(Cl)cc1 (stereo unspecified)	-24	x	x	2	-5	x
O=C(CCC(=O)c1ccc(F)cc1)OCc1nnc(-c2ccc([N+](=O)[O-])cc2)o1	-3	41*	-2	0	-6	-9
S=C(Nc1ccc(Cl)cc1)NC1CCN(Cc2ccccc2)CC1	21	3	-11	50*	-6	1
CC1Sc2ccc(S(=O)(=O)N3CCC(C(=O)NCC(C)c4ccccc4)CC3)cc2NC1=O (stereo unspecified)	46	19	15	42*	-1	34*
COC(=O)c1cccc(S(=O)(=O)N(Cc2ccco2)Cc2cc3cc(OC)c(OC)cc3[nH]c2=O)c1	22	23	-23	9	-5	-19
CN1c2ccccc2C(C)(C)C12C=Cc1cc(O)ccc1O2 (stereo unspecified)	17	29	22	0	-10	56*
COc1ccc(Cl)cc1NC(=O)CN(C)CC(=O)Nc1cccc(S(=O)(=O)N2CCCC2)c1	5	x	x	5	-6	x
Cc1cccc(-c2nnc3n2N=C(c2ccccc2)CS3)c1	3	20	-14	18	-3	-13
COc1ccc(COC(=O)C2=C(C)NC(=O)NC2c2ccc(O)c(OC)c2)cc1 (stereo unspecified)	12	8	-12	10	8	-9
CC(=O)Nc1cccc(OCC(O)Cn2c(C)nc3ccccc32)c1 (stereo unspecified)	-2	5	-3	10	-6	5
COc1ccc(NC(=O)CN(C)S(=O)(=O)c2cnc[nH]2)cc1Cl	-8	4	-2	5	-8	-7
CN(c1ccccc1)S(=O)(=O)c1cccc(NC(=O)CCNC(=O)c2ccccc2)c1	54*	15	16	15	-5	-15
COC(=O)c1cc(-c2c(C)oc3cc(OC(C)C)ccc3c2=O)c(C)o1	1	14	-27	0	-2	-28
COc1ccc([C@@H]2CC=C(C(=O)O)[C@H](c3ccc(C)cc3)N2S(=O)(=O)c2ccccc2C)cc1	9	50*	2	-1	-7	-11
CC(=O)c1c(C)[nH]c(C(=O)CSc2ccc(F)cc2)c1C	14	18	14	6	-6	33*
CC(=O)NC1=C(N(C)C2CCS(=O)(=O)C2)C(=O)c2ccccc2C1=O (stereo unspecified)	-4	70*	-9	1	-2	-8
Cc1ccc(C)c(-n2c3nc(=O)n(C)c(=O)c-3cc3ccccc32)c1	-44	63*	-24	1	-6	-15
c1ccc2[nH]c(CCCCc3nc4ccccc4[nH]3)nc2c1	-1	3	-26	38*	4	-23
CCOC(=O)c1nn(-c2ccc(C)cc2)c(=O)c2c(N)scc12	-2	77*	-17	10	-5	-18
CC(NC(=O)CCNS(=O)(=O)c1cccc2nsnc12)c1ccccc1 (stereo unspecified)	-32	69*	-9	1	-8	-12
Cc1ccc(Cl)cc1NC(=O)COC(=O)c1ccccc1O	-1	15	-20	-2	-2	-3
Cc1[nH][nH]c(=O)c1N=Nc1ccc(S(N)(=O)=O)cc1	-35	41*	0	0	4	-8
COc1ccc(NC(=O)c2cc(-c3ccccc3)on2)cc1OC	5	14	-9	6	-7	-11
CCOC(=O)c1c(C)[nH]c(C)c1C(=O)COC(=O)/C=C/c1cccc(C(F)(F)F)c1	-11	15	-16	-1	-2	-2
CC(C)(C)NC(=O)C1CC(=O)OC12CCOC(C)(C)C2 (stereo unspecified)	8	15	-9	0	2	-1
SMILES	TAAR1 antag	OX1R antag-1	OX1R antag-2	TAAR1 agonist	GalR3 antagonist	CHO parental Ca
CCCN(CC(=O)Nc1ccccc1C)C(=O)c1cccc(S(=O)(=O)N2CCc3ccccc3C2)c1	59*	12	-3	6	-2	5
O=C(Nc1ncn[nH]1)c1ccc([N+](=O)[O-])cc1[N+](=O)[O-]	-6	53*	-10	0	4	-12
CC1CCN(S(=O)(=O)c2ccc(NC(=O)Cn3nnc(-c4ccccc4F)n3)cc2)CC1	-8	8	-20	6	1	-17
COc1ccc(NC(=O)COC(=O)CCNC(=O)c2ccco2)cc1Cl	12	3	-7	43*	-7	-5
CS(=O)(=O)N1CCc2cc(C(=O)N3CCN(c4cccc(Cl)c4)CC3)ccc21	-21	-1	2	5	-2	-16
Cc1cc(C)n(-c2ccc(F)cc2CN2CCN(Cc3ccccc3)C(CCO)C2)n1 (stereo unspecified)	-22	21	-23	0	1	-21
Cc1c(OCC(=O)N[C@H](C(=O)O)c2ccccc2)ccc2c3c(c(=O)oc12)CCCC3	-9	9	-10	-1	-3	-14
Cc1ccc(CNC(=O)c2nnc(Cc3ccc(Cl)cc3)o2)cc1	-42	9	-4	7	7	44*
CN(C)S(=O)(=O)c1cccc(COC(=O)c2ccc(Cl)cc2O)c1	8	34	33	2	-5	48*
Cc1ccc(N/C(N)=N/c2nc(C)cc(C)n2)cc1	27	18	7	24	-10	3
Cc1nc2cc(NC(=O)NC(C)(C)C)ccc2n1C	4	20	4	6	-5	-5
Cc1ccc(C(C)C)c(OCC(O)CN2CCc3ccccc3C2)c1 (stereo unspecified)	-5	20	-14	20	-12	30*
FC(F)(F)c1cc(-c2ccccc2)nc(NCC2CCCO2)n1 (stereo unspecified)	7	16	-20	7	-5	-14
c1ccc(-n2nnnc2-c2cnc(-c3ccncc3)nc2-c2cccs2)cc1	7	46*	21	-2	1	-11
O=C(CSc1nc2c(sc3ccccc32)c(=O)n1CCO)NCc1ccco1	4	9	-8	12	-6	-13
COC(=O)Cn1c2ccccc2c2nc3ccccc3nc21	-22	x	x	7	-11	x
Cc1cccn2c(=O)c3cc(C(=O)NCCN4CCOCC4)c(=N)n(CCCN4CCOCC4)c3nc12	-18	52*	-10	-1	-8	-8
Cc1ccc(-c2csc(NCCn3c(-c4ccncc4)nc4ccccc43)n2)cc1	41	60*	-10	15	-2	-30

Screening results as filed in PubChem.
